# High-throughput results from PubChem.
# The list is not random: actives were taken first. Their share in the collection is about 2.4%.
# ERAP1 HTS inh: blocks human ERAP1 aminopeptidase activity. Q9NZ08. recombinant ERAP1, Leu-AMC fluorescence, 60 min. inhibition, % at 10.7 µM. hit rate 0.15% among 340,000;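 active means mean replicate inhibition of at least 30%, or all replicates individually reaching that 30% level; inactive means mean below 30% and not every replicate reaching it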
# ARNT-TACC3 inh: ARNT/TACC3 interaction disruption; AID 623870; Q9Y6A5; inhibition, % at 9.99 µM; hit rate 0.66% among 390,000; AlphaScreen His-ARNT PAS-B/GST-TACC3 binding, luminescence; TACC3 fragment carries E629A point mutation;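 active means mean inhibition of replicates at least 50% and at least half of replicates each reaching 50%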
# S100A4 MyoIIA: inhibitors of human S100A4 binding to myosin IIA peptide; P26447; S100A4/TAMRA-MyoIIA peptide fluorescence polarization; inhibition, % at 10.7 µM; hit rate 0.14% among 360,000;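 active means mean inhibition of at least 70% across replicates, with every replicate also reaching that level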
# Target sequence (P26447 whole entry, looked up): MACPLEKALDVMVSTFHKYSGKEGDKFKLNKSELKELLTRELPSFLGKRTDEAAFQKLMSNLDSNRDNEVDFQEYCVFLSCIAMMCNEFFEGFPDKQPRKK
#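 Test system: S100A4 monomer protein. Medium: HEPES buffer with Ca2+, pH 7.2. Reagent: fluorescent myosin IIA peptide, 5 nM. Compound dosing: single-point compound testing. Timing: 5 min between mix addition and reading. Benchmarks: DMSO neutral and TFP positive wells.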
# rRNA inh HTS: inhibits bacterial ribosomal RNA function over humanized ribosomes; E. coli WT GFP vs humanized-ribosome RFP mutants, fluorescence, 24 h; stronger effect = lower value; DMSO median 0, no signal -100; GFP signal change (wild-type ribosome), % (concentration not given with the values); hit rate 1.6% among 350,000; AID 720706;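 active means significant combined selectivity score with lowered wild-type GFP, culture density cut under 30%, mutant RFP and density less affected; inactive means any of these conditions unmet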
# Casp6 inh: inhibitors of human caspase-6; P55212; purified caspase-6, Z-VEID-R110 cleavage fluorescence; inhibition, % at 12.5 µM; hit rate 0.53% among 350,000;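 active means mean inhibition across replicates at least about 35%, with every replicate also reaching that limit, limit read from the data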
# Target sequence (P55212 24-179 limits assumed): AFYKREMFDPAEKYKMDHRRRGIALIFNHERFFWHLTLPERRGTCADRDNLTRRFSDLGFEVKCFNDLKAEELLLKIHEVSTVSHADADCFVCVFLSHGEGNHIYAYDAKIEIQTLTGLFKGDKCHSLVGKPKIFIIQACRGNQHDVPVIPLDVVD
# Target sequence (P55212 194-293 limits assumed): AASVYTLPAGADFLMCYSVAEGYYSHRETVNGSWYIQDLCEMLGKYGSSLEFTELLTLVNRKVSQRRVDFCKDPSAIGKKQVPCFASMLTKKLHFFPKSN
# PGC1a acetyl inh: PGC1a acetylation modulation, inhibitor mode; inhibition, % at 15.6 µM; hit rate 0.17% among 350,000; U2OS PGC1a acetylation, AlphaScreen anti-acetyl-lysine; with virally co-expressed GCN5 acetyltransferase;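 active means every replicate shows inhibition of at least 40%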
# A number is an active result; n = inactive; x = no result shown.
SMILES,ERAP1 HTS inh,ARNT-TACC3 inh,S100A4 MyoIIA,rRNA inh HTS,Casp6 inh,PGC1a acetyl inh
O=C(OCc1ccccc1)N1CCC2CC1c1cc(-c3ccc(F)cc3)ccc12 (stereo not drawn),n,n,n,n,n,63
C[C@H]1CN([C@@H](C)CO)C(=O)Cc2cc(NS(C)(=O)=O)ccc2O[C@H]1CN(C)S(=O)(=O)c1ccc(Cl)cc1,n,n,n,n,n,n
COc1ccccc1C(=O)Nc1ccc(S(=O)(=O)N2CCCCC2c2cccnc2)cc1 (stereo not drawn),n,n,n,-22,n,n
O=C(NCCc1ccc(Cl)cc1)C1CCN(S(=O)(=O)c2cccs2)CC1,x,n,x,x,x,n
COc1ccc2c3c(n(C)c2c1)[C@H](CO)NCC31CCN(C(=O)c2ccccc2)CC1,x,x,x,n,x,x
O=C(O)CCCN1C(=O)/C(=C\c2ccc(-c3nc4ccccc4s3)o2)SC1=S,x,n,n,n,42.9,n
CCCCCCN1C[C@H](O)[C@@H](n2cc(C3CC3)nn2)C[C@@H]1c1ccccc1,n,x,n,-16,n,n
COc1ccc(C(O)C(CN2CCOCC2)c2ccccc2)cc1F (stereo not drawn),x,n,x,x,x,n
CO[C@H]1CN(C)C(=O)c2cc(NC(=O)CC(F)(F)F)ccc2OC[C@@H](C)N(C(=O)C2CC2)C[C@@H]1C,n,x,n,n,n,n
O=S1(=O)c2ccc(Br)cc2OCCC2CCCCN21 (stereo not drawn),x,x,n,-21,n,x
COc1ccc(Cl)cc1NC(=O)CN(C)CC(=O)Nc1cccc(S(=O)(=O)N2CCCC2)c1,n,n,n,n,n,x
CO[C@@H]1CC[C@H]2CCN(C)C(=O)CCCN(C)C(=O)c3cccc(C#N)c3OC[C@H]1O2,n,n,n,n,n,x
CCC(=O)N1N=C(c2c(O)n(C)c(=O)n(C)c2=O)CC1c1ccccc1 (stereo not drawn),n,n,n,-46.0,n,n
CCCc1cc(=O)oc2c(CN3CCN(C)CC3)c(O)ccc12,34,n,n,n,n,n
CN(C)C(=O)COC(=O)/C=C/c1cn(-c2ccccc2)nc1-c1cccs1,n,n,n,-32,n,n
C[C@H](CO)N1C[C@H](C)[C@H](CN(C)Cc2ccccc2)Oc2ccc(NC(=O)C3CC3)cc2C1=O,n,n,n,n,n,n
C[C@@H]1CC=CC[C@H](c2ccc3c(c2)OCO3)NC(=O)[C@@H](Cc2ccccc2)N(C)C(=O)c2ccccc2O1 (mixture of isomers),x,x,x,n,x,x
c1ccc(-c2nc3c(ccc4ccccc43)[nH]2)nc1,x,56.8,x,x,x,n
C[C@H](CO)N1C[C@H](C)[C@H](CN(C)C(=O)NC2CCCCC2)Oc2ncc(-c3cc4ccccc4o3)cc2C1=O,n,n,n,n,n,n
O=C(C[C@@H]1C[C@H]2c3cc(NC(=O)C4CCOCC4)ccc3O[C@H]2[C@@H](CO)O1)NCc1ccccc1,n,n,n,n,n,n
Nc1nnc(CC(=O)N/N=C\c2cc([N+](=O)[O-])ccc2O)s1,n,64.9,n,n,n,x
Cc1ccc(C)c(-n2nnnc2SCC(=O)c2ccc3c(c2)NC(=O)CO3)c1,x,n,x,x,x,n
O=C(Nc1ccc(F)cc1)N[C@@H]1CC[C@H](CCn2cc(-c3ccccc3F)nn2)O[C@@H]1CO,n,n,n,n,n,n
O=C(Nc1nnc(C2=COCCO2)o1)c1ccc(F)cc1,n,50,n,n,n,x
CCCN1C[C@@H](C)[C@@H](OC)CN(C)C(=O)c2ccc(NC(=O)c3cccc(OC)c3)cc2OC[C@@H]1C,n,n,n,n,n,n
CC(C)NC(=O)N1[C@@H]2Cn3c(cccc3=O)[C@H]1[C@@H](C(=O)N1CCC(Cc3ccccc3)CC1)[C@@H]2CO,n,x,n,n,n,n
COCc1cn(CC[C@H]2CC[C@H](NC(=O)Nc3ccc(Cl)cc3)[C@@H](CO)O2)nn1,n,n,n,n,n,n
Cc1noc(C)c1NC(=O)N(C)C[C@@H]1Oc2c(NC(=O)c3ccc(-c4nccs4)cc3)cccc2C(=O)N([C@@H](C)CO)C[C@@H]1C,n,n,n,n,n,n
CCS(=O)(=O)NCC[C@H]1CC[C@@H](NC(=O)C2CCCCC2)[C@H](CO)O1,x,x,x,n,x,n
C[C@H]1CN([C@@H](C)CO)C(=O)c2cc(NC(=O)NC3CCCCC3)ccc2O[C@@H]1CN(C)C(=O)NC1CCCCC1,n,n,n,n,x,n
